Type in all cases: functional
Test [1] relates to IGROV-1. The experiment in a line: Inhibition of growth against IGROV-ET cells after 72 hrs exposure. Conditions: Homo sapiens, IGROV-1, 72 h. In outline: (§1)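 Human tumour cells seeded at 5 × 10^3 per well in RPMI and allowed to attach for 18 h in drug-free medium. Compounds added in DMSO:H2O (3:7) for 72 h of continuous exposure. Cells fixed with cold TCA (60 min, 4 °C), stained with 0.4% SRB in 1% acetic acid (10 min, RT), and bound dye solubilised in Tris. OD read at 490 nm. GI50 calculated from 100 × [(T − T0)/(C − T0)] = 50, using control, test and time-zero ODs.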

Test [2] relates to LoVo. Briefly: Inhibition of growth against LoVo cells after 72 hrs exposure. The conditions noted are these: Homo sapiens. In outline: as §1
Another test deals with LNCaP. Briefly: Inhibition of growth against LnCAP cells after 72 hrs exposure. Conditions: Homo sapiens. In outline: as §1
For another test, the system named is SK-BR-3. The experiment in a line: Inhibition of growth against SKBR3 cells after 72 hrs exposure. The conditions noted are these: Homo sapiens, SK-BR-3, 72 h. In outline:
as §1

A further test has as its system HT-29. The experiment in a line: Inhibition of growth against HT29 cells after 72 hrs exposure. The conditions noted are these: Homo sapiens, HT-29, 72 h. In outline:
as §1

Another test has as its system PANC-1. The experiment in a line: Inhibition of growth against PANC1 cells after 72 hrs exposure. The conditions noted are these: Homo sapiens, PANC-1, 72 h. In outline: as §1
For another test, the system named is SK-MEL-28. Briefly: Inhibition of growth against MEL28 cells after 72 hrs exposure. Conditions: Homo sapiens, SK-MEL-28, 72 h. In outline: as §1
In test [3] the test system is HeLa. Briefly: Inhibition of growth against HeLa cells after 72 hrs exposure. Conditions: Homo sapiens. In a few lines: as §1
The test system of a further test is DU-145. The experiment in a line: Inhibition of growth against DU145 cells after 72 hrs exposure. The conditions noted are these: Homo sapiens, DU-145, 72 h. In a few lines:
as §1

For test [4], the system named is IGROV-1. Briefly: Inhibition of growth against IGROV cells after 72 hrs exposure. The conditions noted are these: Homo sapiens, IGROV-1, 72 h. In outline:
as §1

Test [5] deals with HeLa. The experiment in a line: Inhibition of growth against HeLa-Apl cells after 72 hrs exposure. The conditions noted are these: Homo sapiens. In a few lines: as §1
The test system of a further test is K562. Briefly: Inhibition of growth against K562 cells after 72 hrs exposure. Conditions: Homo sapiens, K562, 72 h. In outline: as §1
For another test, the system named is A549. Briefly: Inhibition of growth against A549 cells after 72 hrs exposure. The conditions noted are these: Homo sapiens, A549, 72 h. In outline: as §1
Test [6] concerns LoVo. The experiment in a line: Inhibition of growth against LoVo-Dox cells after 72 hrs exposure. Conditions: Homo sapiens. In outline:
as §1

Another test has as its system HMEC. The experiment in a line: Inhibition of growth against HMEC1 cells after 72 hrs exposure. The conditions noted are these: Homo sapiens. In a few lines: as §1
The next test deals with SK-OV-3. The experiment in a line: Inhibition of growth against SKOV3 cells after 72 hrs exposure. The conditions noted are these: Homo sapiens, SK-OV-3, 72 h. In outline: as §1

For `COc1ccnc2c1c(-c1ccnc(N)n1)c1cc(-c3ccnc(N)n3)nc(NCc3ccccc3)n12`, the GI50 came out at 21 µM in the test on IGROV-1 [1]; 21 µM in the test with LoVo [2]; 18.6 µM with LNCaP; 8.24 µM in the test on SK-BR-3; 21 µM with HT-29; 19.9 µM in the test on PANC-1. Besides, the GI50 in the test with SK-MEL-28 was 21 µM; in the test on HeLa [3], 3.03 µM; with DU-145, 21 µM; in the test on IGROV-1 [4] it was 21 µM; in the test with HeLa [5] it was 3.68 µM; in the test on K562, 21 µM. In addition, the GI50 in the test on A549 and in the test on LoVo [6] was 21 µM throughout.

For the compound `Nc1nccc(-c2cc3cc4c(O)ccnc4n3c(N)n2)n1` [7-ISOVARIOLIN B], the concentration for 50% growth inhibition (GI50) is 31.9 µM in the test on IGROV-1 [1]; 34.1 µM in the test on LoVo [2]; 5.28 µM in the test on LNCaP; 31.9 µM in the test with SK-BR-3; 34.1 µM in the test on HT-29; 21.8 µM in the test with PANC-1. In addition, the GI50 in the test with SK-MEL-28 was 3.41 µM; in the test with HeLa [3], 6.14 µM; in the test with DU-145, 34.1 µM; in the test with IGROV-1 [4] it was 27.9 µM; with HeLa [5] it was 8.86 µM; in the test with K562, 9.24 µM. Further, the concentration for 50% growth inhibition (GI50) in the test with A549 and in the test on LoVo [6] was 34.1 µM each time.

With `Nc1nccc(-c2cc3cc4c(O)ccnc4n3c(NCc3ccccc3)n2)n1`, the GI50 in the test on IGROV-1 [1] turned out to be 12.9 µM; with HMEC, 6.31 µM; with LoVo [2] it was 8.74 µM; in the test with LNCaP, 12.9 µM; in the test with SK-BR-3 it was 13.1 µM; in the test with HT-29 it was 25.1 µM. Moreover, the GI50 came out at 26.1 µM in the test with PANC-1; 24.4 µM with SK-MEL-28; 26.1 µM in the test with DU-145; 4.46 µM with IGROV-1 [4]; 26.1 µM in the test on K562; 14.1 µM with A549. The figures for the concentration for 50% growth inhibition (GI50) in the test on LoVo [6] and with SK-OV-3 were 6.76 µM and 19 µM, respectively.

As to `Nc1nccc(-c2cc3c(-c4ccnc(N)n4)c4c(O)ccnc4n3c(NCc3ccccc3)n2)n1`, the 50% growth inhibitory concentration (GI50) worked out at 9.9 µM in the test with IGROV-1 [1]; 21.7 µM in the test on HMEC; 21.7 µM in the test on LoVo [2]; 21.7 µM in the test with LNCaP; 21.7 µM in the test with SK-BR-3; 21.7 µM in the test with HT-29. Further, the GI50 in the test on PANC-1, in the test on SK-MEL-28, in the test on DU-145, with IGROV-1 [4], with K562 and in the test on A549 was 21.7 µM each time. Besides, the GI50 in the test with LoVo [6] and with SK-OV-3 was 21.7 µM in each case.

Consider `CN(C)Cc1cnc2c(c1O)c(-c1ccnc(N)n1)c1cc(-c3ccnc(N)n3)nc(NCc3ccccc3)n12`, for which the GI50 in the test on IGROV-1 [1] was found to be 3.56 µM; in the test on LoVo [2], 13.6 µM; with LNCaP, 9.13 µM; in the test with SK-BR-3, 2.79 µM; in the test on HT-29 it was 18.7 µM; in the test with PANC-1 it was 17.7 µM. For the same compound, the GI50 with SK-MEL-28 turned out to be 4.12 µM; in the test on HeLa [3], 4.52 µM; in the test with DU-145, 4.74 µM; in the test on IGROV-1 [4] it was 4.03 µM; in the test with HeLa [5], 3.88 µM; in the test on K562 it was 4.78 µM. For the same compound, the GI50 in the test with A549 was found to be 18.7 µM; with LoVo [6], 3.05 µM.

On to `Nc1nccc(-c2c3c(O)ccnc3n3c(N)nccc23)n1` [VARIOLIN B], for which the GI50 stood at 1.28 µM in the test on IGROV-1 [1]; 0.27 µM with HMEC; 0.8 µM with LoVo [2]; 0.05 µM with LNCaP; 0.85 µM in the test on SK-BR-3; 2.85 µM in the test on HT-29. Moreover, the GI50 came to 1.68 µM in the test on PANC-1; 1.2 µM in the test with SK-MEL-28; 0.89 µM in the test on DU-145; 1.14 µM with IGROV-1 [4]; 1.55 µM in the test with K562; 0.98 µM with A549. Moreover, the GI50 with LoVo [6] was determined as 1.02 µM; with SK-OV-3 it was 1.21 µM.

As for `Nc1nccc(-c2cc3c(-c4ccnc(N)n4)c4c(O)ccnc4n3c(N)n2)n1`, the GI50 in the test on IGROV-1 [1] turned out to be 26.9 µM; with LoVo [2], 26.9 µM; with LNCaP it was 26.9 µM; with SK-BR-3, 14.8 µM; in the test on HT-29, 26.9 µM; in the test with PANC-1 it was 26.9 µM. Also, the GI50 with SK-MEL-28, in the test with HeLa [3], in the test on DU-145, in the test on IGROV-1 [4], in the test on HeLa [5] and with K562 was 26.9 µM in each case. In addition, the GI50 in the test with A549 and in the test with LoVo [6] was 26.9 µM in each case.

For the compound `COc1ccnc2c1cc1cc(-c3ccnc(N)n3)nc(NCc3ccccc3)n12`, the GI50 came to 25.2 µM with IGROV-1 [1]; 15 µM with HMEC; 14.4 µM in the test on LoVo [2]; 16 µM in the test with LNCaP; 25.2 µM with SK-BR-3; 25.2 µM in the test with HT-29. Further, the 50% growth inhibitory concentration (GI50) worked out at 25.2 µM in the test on PANC-1; 25.2 µM with SK-MEL-28; 25.2 µM in the test with DU-145; 15.1 µM in the test with IGROV-1 [4]; 25.2 µM with K562; 25.2 µM with A549. Further, the GI50 with LoVo [6] was determined as 11 µM; in the test with SK-OV-3 it was 25.2 µM.

Turning to `COc1ccnc2c1c(-c1ccnc(N)n1)c1cc(C(=O)NCCN(C)C)nc(NCc3ccccc3)n12`, the GI50 worked out at 2.05 µM in the test with IGROV-1 [1]; 0.46 µM in the test with HMEC; 3.62 µM in the test on LoVo [2]; 2.37 µM in the test with LNCaP; 2.13 µM in the test with SK-BR-3; 3.44 µM with HT-29. The GI50 is 3.97 µM in the test with PANC-1; 4.42 µM with SK-MEL-28; 2.38 µM in the test with DU-145; 2.8 µM in the test on IGROV-1 [4]; 3.36 µM with K562; 3.38 µM with A549. The figures for the GI50 with LoVo [6] and in the test on SK-OV-3 were 3.46 µM and 0.72 µM, respectively.

For orientation: GI50 means the concentration at which growth is held to half of that of the control. Lower therefore signals greater sensitivity of the cells.

(Values after ChEMBL document CHEMBL1149450, “Synthesis and cytotoxic evaluation of new derivatives of the marine alkaloid variolin B” (2006).)
